Consider 47 compounds from ChEMBL document CHEMBL1800073, “Inhibition of 1-deoxy-D-xylulose-5-phosphate reductoisomerase by lipophilic phosphonates: SAR, QSAR, and crystallographic studies” (J Med Chem, 2011).

Broadly, the pKi is the negative decadic logarithm of the Ki, by convention in mol/L. A word on the Ki: it is the dissociation constant of the complex between target and ligand, obtained from inhibition or displacement. In general, IC50 refers to the point on the concentration scale where inhibition reaches its midpoint. Low readings indicate higher potency, high ones lower potency.

One experiment relates to Escherichia coli. Put plainly: Inhibition of Escherichia coli recombinant DXR using DXP as substrate and MgCl2 as cofactor at 100 uM preincubated for 10 mins. The procedure, abridged: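 Purified recombinant EcDXR (10 nM) with 2 mM MgCl2, 50 µM NADPH, 50 mM HEPES pH 7.5, 25 µg/mL BSA. Inhibitor pre-incubated with enzyme 10 min at 30 °C; reaction started with 100 µM DXP; NADPH consumption followed at 340 nm.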

Experiment [1] concerns the target T1, 1-deoxy-D-xylulose 5-phosphate reductoisomerase (Mycobacterium tuberculosis) (UniProt P9WNS1).
T1 sequence (whole entry): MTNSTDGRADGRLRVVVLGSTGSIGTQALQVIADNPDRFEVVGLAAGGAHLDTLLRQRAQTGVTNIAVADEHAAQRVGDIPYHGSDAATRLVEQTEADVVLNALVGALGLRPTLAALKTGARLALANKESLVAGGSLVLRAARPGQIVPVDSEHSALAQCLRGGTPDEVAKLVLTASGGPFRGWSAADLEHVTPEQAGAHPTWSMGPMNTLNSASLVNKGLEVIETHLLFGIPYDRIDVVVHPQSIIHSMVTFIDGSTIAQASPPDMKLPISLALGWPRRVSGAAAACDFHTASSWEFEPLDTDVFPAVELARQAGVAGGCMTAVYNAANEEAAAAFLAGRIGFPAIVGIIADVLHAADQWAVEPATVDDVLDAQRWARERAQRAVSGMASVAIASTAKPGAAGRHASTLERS
Briefly: Inhibition of Mycobacterium tuberculosis recombinant DXR expressed in Escherichia coli BL21 (DE3) using DXP as substrate and MgCl2 as cofactor at 100 uM preincubated for 10 mins. Put shortly:
(§1)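 Assay used 50 nM enzyme in 50 mM HEPES pH 7.6 with 4 mM MgCl2, 50 µM NADPH and 25 µg/mL BSA, plus 100 µM DXP added after a 10 min, 30 °C preincubation. IC50 came from initial velocities, at least three experiments.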

Experiment [2] can be described thus: Inhibition of Escherichia coli recombinant DXR using DXP as substrate and MgCl2 as cofactor preincubated for 10 mins. The procedure, abridged:
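Purified enzyme at 10 nM in 50 mM HEPES pH 7.5 with 2 mM MgCl2, 50 µM NADPH and 25 µg/mL BSA. Inhibitor was preincubated with the enzyme for 10 min at 30 °C, then 100 µM DXP was added. IC50 came from dose-response fits of initial velocities, at least three experiments.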

In experiment [3] the target is T2, 1-deoxy-D-xylulose 5-phosphate reductoisomerase (Mycobacterium tuberculosis, UniProt P9WNS1).
T2 sequence (P9WNS1 whole entry): T1 sequence (whole entry)
Briefly: Inhibition of Mycobacterium tuberculosis recombinant DXR expressed in Escherichia coli BL21 (DE3) using DXP as substrate and MgCl2 as cofactor preincubated for 10 mins. Put shortly: as §1

A short description of experiment [4]: Inhibition of DXR.

The source made the active and inactive calls. The rule behind the calls is not given here.

`O=C(O)Cc1cccnc1`: the inhibition result (in the experiment with Escherichia coli; in experiment [1]) was “inactive” throughout. Besides, the pKi in experiment [2] was < 3.52.

On to `O=c1ccc(CP(=O)(O)O)cn1O`, for which the inhibition entry (in the experiment on Escherichia coli; in experiment [1]) was “inactive” throughout. The pKi in experiment [2] is reported as 3.52.

On to `O=P(O)(O)Cc1cccc(-c2ccccc2)n1`, for which, in experiment [1], the inhibition entry was “inactive”. In experiment [2], the Ki is 3.5 µM and the pKi was 5.46.

On to `O=P(O)(O)Cc1ccc2ccccc2n1`, for which, in experiment [2], the Ki was determined as 7.9 µM and the pKi worked out at 5.1. For the same compound, in experiment [3], the Ki is 6.9 µM.

Consider `O=c1cccc(CCP(=O)(O)O)[nH]1`, for which the inhibition entry (in the experiment on Escherichia coli; in experiment [1]) was “inactive” each time. For the same compound, in experiment [2], the pKi was determined as 3.52.

For the compound `O=P(O)(O)Cc1ccc(-c2ccc3ccccc3c2)cn1`, the inhibition entry in experiment [1] is “inactive”. In experiment [2], the Ki was 13.9 µM and the negative-log Ki (pKi) turned out to be 4.86.

Take `O=P(O)(O)Cc1cc(Br)ccn1`: in experiment [2], the Ki turned out to be 3.5 µM and the pKi came out at 5.46. Also, the Ki in experiment [3] was 32.7 µM.

In the case of `O=P(O)(O)CCc1ccccn1`, the inhibition result in experiment [1] is “inactive”. In experiment [2], the Ki worked out at 18.6 µM and the pKi is listed as 4.73.

On to `O=P(O)(O)Cc1ccc(Br)cn1`, for which, in experiment [2], the Ki came to 6.7 µM and the pKi is given as 5.17. The Ki in experiment [3] was found to be 45.2 µM.

With `O=P(O)(O)Cc1ccc(OCc2ccccc2)cn1`, the inhibition result (in the experiment on Escherichia coli; in experiment [1]) was “inactive” in each case. For the same compound, the pKi in experiment [2] came to 3.52.

As to `O=P(O)(O)Cc1ccc(O)cn1`, the Ki in experiment [2] was 0.7 µM; in experiment [3], 17.3 µM. Besides, the pKi in experiment [2] is listed as 6.15.

On to `O=P(O)(O)C(Nc1ccc(Cl)cn1)P(=O)(O)O`, for which inhibition in experiment [4] was half-maximal at 7 µM (IC50). For the same compound, in experiment [1], the inhibition entry was “inactive”. In addition, in experiment [2], the Ki worked out at 15.3 µM.

Regarding `O=P(O)(O)Cc1ccncn1`, the values for the Ki in experiment [2] and in experiment [3] were 3.5 µM and 12.4 µM, respectively. The pKi in experiment [2] was 5.46.

In the case of `COc1cccc(-c2ccc(CP(=O)(O)O)nc2)c1`, in experiment [1], the inhibition result was “inactive”. In addition, in experiment [2], the inhibition constant (Ki) came to 3.6 µM and the pKi was determined as 5.46.

For `O=P(O)(O)CCc1ccccc1O`, the inhibition entry (with Escherichia coli; in experiment [1]) was “inactive” in each case. In addition, in experiment [2], the pKi is given as 3.52.

Take `O=P(O)(O)Cc1ccccn1` [PYRIDIN-2-YLMETHYLPHOSPHONIC ACID]: in experiment [2], the inhibition constant Ki was determined as 2.3 µM and the pKi was 5.64. Further, the inhibition constant Ki in experiment [3] amounted to 1.6 µM.

In the case of `CC(=O)N(O)CCCP(=O)(O)O` [FR-900098], in experiment [2], the Ki amounted to 0.019 µM and the negative-log Ki (pKi) was 7.72. Moreover, the Ki in experiment [3] came to 0.13 µM.

`O=P(O)(O)C(Nc1nccc2ccccc12)P(=O)(O)O` yielded an IC50 in experiment [4] of 4 µM. The Ki in experiment [2] came to 6.3 µM.

Consider `O=C(O)Cc1ccc(-c2ccccc2)cn1`, for which the inhibition entry (in the experiment on Escherichia coli; in experiment [1]) was “inactive” each time. The pKi in experiment [2] was < 3.52.

Take `O=P(O)(O)Cc1ccc(Cl)c(Cl)c1`: the inhibition entry (with Escherichia coli; in experiment [1]) was “inactive” throughout. Further, the pKi in experiment [2] turned out to be 3.52.

`O=P(O)(O)c1ccccc1` [PHENYLPHOSPHONIC ACID]: the inhibition entry (in the experiment with Escherichia coli; in experiment [1]) was “inactive” each time. For the same compound, the pKi in experiment [2] is reported as 3.52.

`Cc1ccc(-c2ccc(CP(=O)(O)O)nc2)cc1`: in experiment [1], the inhibition result was “inactive”. In experiment [2], the Ki was 3.9 µM and the pKi was 5.41.

On to `O=P(O)(O)Cc1cccc(O)c1O`, for which the inhibition entry (with Escherichia coli; in experiment [1]) was “inactive” each time. Moreover, the pKi in experiment [2] turned out to be 3.52.

With `O=P(O)(O)Cc1ccccc1` [BENZYLPHOSPHONIC ACID], the inhibition entry (in the experiment with Escherichia coli; in experiment [1]) was “inactive” each time. Also, in experiment [2], the pKi is on record as 3.52.

In the case of `O=P(O)(O)c1ccccn1`, the inhibition result (with Escherichia coli; in experiment [1]) was “inactive” throughout. Also, the pKi in experiment [2] was 3.52.

In the case of `O=P(O)(O)Cc1ccncc1`, the Ki in experiment [2] turned out to be 3.5 µM; in experiment [3], 6.8 µM. Further, the pKi in experiment [2] turned out to be 5.46.

For the compound `O=c1ccc(-c2ccccc2)cn1O` [1-HYDROXY-5-PHENYLPYRIDIN-2(1H)-ONE], the inhibition constant Ki was determined as 0.7 µM in experiment [2] and 21.8 µM in experiment [3].

As for `O=C(Cc1ccc(-c2ccccc2)cn1)NO`, the inhibition result (with Escherichia coli; in experiment [1]) was “inactive” in each case. Besides, the negative-log Ki (pKi) in experiment [2] is < 3.52.

In the case of `O=P(O)(O)Cc1ccc(-c2ccc(F)cc2)cn1`, the Ki came to 1.1 µM in experiment [2] and 50.7 µM in experiment [3]. For the same compound, in experiment [2], the pKi stood at 5.96.

`CC(=O)N(O)CCC(c1ccc(Cl)c(Cl)c1)P(=O)(O)O` (racemic): the figures for the Ki in experiment [2] and in experiment [3] were 0.036 µM and 1.5 µM, respectively. The pKi in experiment [2] worked out at 7.44.

For the compound `O=P(O)(O)Cc1cnccn1`, the inhibition result in experiment [1] was “inactive”. Besides, in experiment [2], the inhibition constant (Ki) was determined as 11.2 µM and the pKi is recorded as 4.95.

Regarding `O=P(O)(O)Cc1cccc(Br)n1`, the inhibition result in experiment [1] is “inactive”. For the same compound, in experiment [2], the Ki came out at 3.6 µM and the pKi was 5.46.

For `O=P(O)(O)Cc1ccc(-c2ccccc2)cn1`, in experiment [2], the Ki worked out at 0.42 µM and the pKi stood at 6.38. In addition, the Ki in experiment [3] was 3.2 µM.

With `O=P(O)(O)CCc1ccccc1`, the inhibition result (with Escherichia coli; in experiment [1]) was “inactive” in each case. In experiment [2], the pKi is 3.52.

For the compound `O=C(O)c1ccccn1` [2-PICOLINIC ACID], the inhibition entry (in the experiment on Escherichia coli; in experiment [1]) was “inactive” in each case. For the same compound, the pKi in experiment [2] worked out at 3.52.

Take `O=P(O)(O)Cc1cc(-c2ccc(F)cc2)ccn1`: in experiment [1], the inhibition result is “inactive”. Besides, in experiment [2], the Ki worked out at 3.5 µM and the pKi was 5.46.

For `O=P(O)(O)Cc1cccnc1`, the inhibition entry in experiment [1] is “inactive”. For the same compound, in experiment [2], the Ki is 5 µM and the pKi worked out at 5.3.

For `O=C(O)Cc1ccncc1`, the inhibition entry (in the experiment with Escherichia coli; in experiment [1]) was “inactive” throughout. Moreover, the pKi in experiment [2] came out at 3.52.

For `O=P(O)(O)Cc1ccc(-c2ccc(Cl)cc2)cn1`, the inhibition result in experiment [1] was “inactive”. In experiment [2], the Ki was 1.6 µM and the pKi is listed as 5.8.

Turning to `O=C(Cc1ccccn1)NO`, the inhibition result (with Escherichia coli; in experiment [1]) was “inactive” throughout. Also, the pKi in experiment [2] turned out to be 3.52.

As to `O=P(O)(O)CCCc1ccccn1`, in experiment [1], the inhibition result is “inactive”. Besides, in experiment [2], the Ki was 9.5 µM and the pKi came to 5.02.

For the compound `O=S(=O)(O)Cc1ccc(-c2ccccc2)cn1`, the inhibition result (in the experiment with Escherichia coli; in experiment [1]) was “inactive” throughout. Also, the pKi in experiment [2] was < 3.52.

Consider `O=C(NO)c1ccccn1`, for which the inhibition entry (in the experiment on Escherichia coli; in experiment [1]) was “inactive” each time. Besides, in experiment [2], the negative logarithm of the Ki (pKi) was < 3.52.

As for `O=P(O)(O)Cc1cc(-c2ccccc2)ccn1`, in experiment [2], the inhibition constant (Ki) was found to be 1.1 µM and the pKi stood at 5.96. Moreover, the Ki in experiment [3] is 6.9 µM.

With `O=C(O)Cc1ccccn1`, the inhibition result (in the experiment with Escherichia coli; in experiment [1]) was “inactive” in each case. Besides, in experiment [2], the pKi is 3.52.

With `O=C(O)c1ccc(-c2ccccc2)cn1`, the inhibition result (in the experiment with Escherichia coli; in experiment [1]) was “inactive” in each case. In experiment [2], the pKi is < 3.52.

With `O=CN(O)CCC(c1ccc(Cl)c(Cl)c1)P(=O)(O)O` (centres undefined), in experiment [2], the Ki was found to be 0.058 µM and the pKi is 7.24. In addition, the Ki in experiment [3] amounted to 1.2 µM.
